Data set [1] has as its target Human immunodeficiency virus type 1 reverse transcriptase (Human immunodeficiency virus 1, UniProt Q72547). Description: Inhibition of HIV-1 reverse transcriptase.
The nature of data set [2]: The compound was tested for hydrolysis rate at pH 7. The format is ADME. The conditions noted are these: buffer. In outline:
(§1)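 Aqueous hydrolysis of the (aminomethyl)phthalimides followed at pH 7, 8.2 (the pH used for the RT enzyme measurements) and 9.0. Results are expressed as the observed rate constant k_obs in units of 10⁻³ min⁻¹.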

Data set [3] is described as follows: The compound was tested for hydrolysis rate at pH 8.2. The format is ADME. The conditions noted are these: buffer. In outline:
as §1

Data set [4] can be described thus: The compound was tested for hydrolysis rate at pH 9. The format is ADME. The conditions noted are these: buffer. In short, it runs like this:
as §1

`CCCCc1cc(NCN2C(=O)c3ccccc3C2=O)c(O)nc1C` returned an IC50 in data set [1] of 0.128 µM.

`Cc1cc(NCN2C(=O)c3ccccc3C2=O)c(O)nc1C` showed a half-maximal inhibitory concentration (IC50) in data set [1] of 0.218 µM.

`CCCc1cc(NCN2C(=O)c3ccccc3C2=O)c(=O)[nH]c1C` gave an IC50 in data set [1] of 0.058 µM. Compared with the last molecule, the IC50 is about 3.8-fold lower.

For the molecule `CCc1cc(NCCCN2C(=O)c3ccccc3C2=O)c(=O)[nH]c1C`, in data set [1], the midpoint of inhibition, the IC50, lay at 190 µM.

In data set [1], `CCC1=C(C)NC(OC)C(CCCN2C(=O)c3ccccc3C2=O)=C1` (stereo not given) showed an IC50 of more than 300 µM.

In data set [1], `CCC1=C(C)NC(OC)C(C(O)CN2C(=O)c3ccccc3C2=O)=C1` (stereo not given) yielded an IC50 of more than 300 µM.

`CCc1cc(/C=C/N2C(=O)c3ccccc3C2=O)c(=O)[nH]c1C` returned an IC50 in data set [1] of 54 µM.

In data set [1], `CCc1cc(CN2C(=O)c3ccccc3C2=O)c(=O)[nH]c1C` displayed an IC50 of 26.5 µM. Against the preceding molecule, the IC50 is about 2-fold lower.

On to `O=C1c2ccccc2C(=O)N1CNc1cccnc1O`, for which the k obs turned out to be 0.00085 min⁻¹ in data set [2], 0.0039 min⁻¹ in data set [3] and 0.02417 min⁻¹ in data set [4]. The IC50 in data set [1] amounted to 1.66 µM.

In the case of `CCC1=C(C)NC(OC)C(CCN2C(=O)c3ccccc3C2=O)=C1` (stereo not given), in data set [1], half-maximal inhibition (IC50) was put at 6.2 µM. This lies in the single-digit micromolar range.

With `CCc1cc(C(O)CN2C(=O)c3ccccc3C2=O)c(O)nc1C` (stereo not given), the 50% inhibitory concentration (IC50) in data set [1] is more than 300 µM.

In data set [1], `O=C1c2ccccc2C(=O)N1CCc1cccnc1O` registered an IC50 of more than 300 µM.

In the case of `CCc1cc(NCCN2C(=O)c3ccccc3C2=O)c(=O)[nH]c1C`, the 50% inhibitory concentration (IC50) in data set [1] amounted to 45 µM.

Regarding `CCc1nc(O)c(NCN2C(=O)c3ccccc3C2=O)cc1C`, the values for the k obs in data set [2], in data set [3] and in data set [4] were 0.00722 min⁻¹, 0.01001 min⁻¹ and 0.03627 min⁻¹, respectively. The molecule also returned a concentration for half-maximal inhibition (IC50) in data set [1] of 0.887 µM.

As for `Cc1ccc(NCN2C(=O)c3ccccc3C2=O)c(=O)[nH]1`, the k obs in data set [2] was found to be 0.00424 min⁻¹; in data set [3], 0.0073 min⁻¹; in data set [4] it was 0.027 min⁻¹. In addition, in data set [1], it took 8.1 µM to reach half-maximal inhibition (IC50).

In data set [1], `CCC1=C(C)NC(OC)C(C(=O)CN2C(=O)c3ccccc3C2=O)=C1` (stereo not given) came in with a half-inhibitory concentration (IC50) of more than 300 µM.

`CCc1cc(CCCN2C(=O)c3ccccc3C2=O)c(O)nc1C` displayed an IC50 in data set [1] of 210 µM.

On to `O=C1c2ccccc2C(=O)N1CNc1cc2c(nc1O)CCCC2`, for which the k obs amounted to 0.00777 min⁻¹ in data set [2], 0.013 min⁻¹ in data set [3] and 0.03678 min⁻¹ in data set [4]. This molecule also gave an IC50 in data set [1] of 3.7 µM.

For the molecule `CCC1=C(C)NC(OC)C(CN2C(=O)c3ccccc3C2=O)=C1` (stereo not given), half-maximal inhibition in data set [1] (IC50) required 16 µM.

As for `CCc1cc(C(=O)CN2C(=O)c3ccccc3C2=O)c(=O)[nH]c1C`, the IC50 in data set [1] is more than 300 µM.

On to `CCc1cc(NCN2C(=O)c3ccccc3C2=O)c(O)nc1C`, for which the k obs in data set [2] turned out to be 0.00624 min⁻¹; in data set [3] it was 0.0101 min⁻¹; in data set [4], 0.0243 min⁻¹.

Broadly, the IC50 is the concentration needed to halve the response being measured.

For the origin of these results see ChEMBL document CHEMBL1125314, “Synthesis and evaluation of 2-pyridinone derivatives as HIV-1 specific reverse transcriptase inhibitors. 1. Phthalimidoalkyl and -alkylamino analogues” (J Med Chem, 1992).
